Experimental data published in ChEMBL document CHEMBL1157383, “Antiproliferative oleanane saponins from Meryta denhamii” (J Nat Prod, 2008).

Columns and labels:
J774.A1 = experiment: Antiproliferative activity against mouse J774.A1 cells after 72 hrs by MTT conversion assay; format: cell-based; settings: J774.A1, 72 h
Procedure, shortened: (§1)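 Cells (3.4 × 10^4) plated in 96-well plates and left to adhere 2 h at 37 °C, 5% CO2/95% air; medium replaced, 1:4 serial dilutions of compound added, incubated 72 h. Viability by MTT conversion, OD read at 620 nm; % dead cells = 100 − (OD treated/OD control) × 100. 6-mercaptopurine serial dilutions run in some experiments.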

WEHI-164 = experiment: Antiproliferative activity against mouse WEHI164 cells after 72 hrs by MTT conversion assay; format: functional, cell-based; settings: WEHI-164, 72 h; procedure, shortened: as §1
HEK293 = experiment: Antiproliferative activity against human HEK293 cells after 72 hrs by MTT conversion assay; format: cell-based; settings: HEK293, 72 h; procedure, shortened: as §1

Structure (SMILES) | IC50 (J774.A1) [nM] | IC50 (WEHI-164) [nM] | IC50 (HEK293) [nM]
C[C@@H]1O[C@@H](O[C@H]2[C@H](O)[C@@H](O)[C@H](OC[C@H]3O[C@@H](OC(=O)[C@]45CCC(C)(C)C[C@H]4C4=CC[C@@H]6[C@@]7(C)CC[C@H](O[C@H]8OC[C@H](O)[C@H](O[C@@H]9O[C@H](CO)[C@@H](O[C@@H]%10O[C@H](CO)[C@@H](O)[C@H](O)[C@H]%10O)[C@H](O)[C@H]9O)[C@H]8O)C(C)(C)[C@@H]7CC[C@@]6(C)[C@]4(C)CC5)[C@H](O)[C@@H](O)[C@@H]3O)O[C@@H]2CO)[C@H](O)[C@H](O)[C@H]1O | 3000 | – | –
CC1(C)CC[C@]2(C(=O)O[C@@H]3O[C@H](CO)[C@@H](O)[C@H](O)[C@H]3O)[C@H](O)C[C@]3(C)C(=CC[C@@H]4[C@@]5(C)CC[C@H](O[C@@H]6O[C@H](C(=O)O)[C@@H](O)[C@H](O)[C@H]6O[C@@H]6O[C@H](CO)[C@@H](O)[C@H](O)[C@H]6O)C(C)(C)[C@@H]5CC[C@]43C)[C@@H]2C1 | 190 | 340 | 230
C[C@@H]1O[C@@H](O[C@H]2[C@H](O)[C@@H](O)[C@H](OC[C@H]3O[C@@H](OC(=O)[C@]45CCC(C)(C)C[C@H]4C4=CC[C@@H]6[C@@]7(C)CC[C@H](O[C@H]8OC[C@H](O)[C@H](O[C@@H]9O[C@H](CO)[C@@H](O)[C@H](O)[C@H]9O)[C@H]8O)C(C)(C)[C@@H]7CC[C@@]6(C)[C@]4(C)CC5)[C@H](O)[C@@H](O)[C@@H]3O)O[C@@H]2CO)[C@H](O)[C@H](O)[C@H]1O | 3600 | 7000 | –
C[C@@H]1O[C@@H](O[C@H]2[C@H](O)[C@@H](O)[C@H](OC[C@H]3O[C@@H](OC(=O)[C@]45CCC(C)(C)C[C@H]4C4=CC[C@@H]6[C@@]7(C)CC[C@H](O[C@@H]8O[C@H](C(=O)O)[C@@H](O)[C@H](O)[C@H]8O[C@@H]8O[C@H](CO)[C@@H](O)[C@H](O)[C@H]8O)C(C)(C)[C@@H]7CC[C@@]6(C)[C@]4(C)CC5)[C@H](O)[C@@H](O)[C@@H]3O)O[C@@H]2CO)[C@H](O)[C@H](O)[C@H]1O | 6900 | – | –
C[C@@H]1O[C@@H](O[C@H]2[C@H](O)[C@@H](O)[C@H](OC[C@H]3O[C@@H](OC(=O)[C@]45CCC(C)(C)C[C@H]4C4=CC[C@@H]6[C@@]7(C)CC[C@H](O[C@H]8OC[C@H](O)[C@H](O)[C@H]8O)C(C)(C)[C@@H]7CC[C@@]6(C)[C@]4(C)CC5)[C@H](O)[C@@H](O)[C@@H]3O)O[C@@H]2CO)[C@H](O)[C@H](O)[C@H]1O | 2500 | 3400 | –
C[C@@H]1O[C@@H](O[C@H]2[C@H](O)[C@@H](O)[C@H](O[C@@H]3[C@@H](O)[C@H](OC[C@H]4O[C@@H](OC(=O)[C@]56CCC(C)(C)C[C@H]5C5=CC[C@@H]7[C@@]8(C)CC[C@H](O[C@H]9OC[C@H](O)[C@H](O[C@@H]%10O[C@H](CO)[C@@H](O[C@@H]%11O[C@H](CO)[C@@H](O)[C@H](O)[C@H]%11O)[C@H](O)[C@H]%10O)[C@H]9O)C(C)(C)[C@@H]8CC[C@@]7(C)[C@]5(C)C[C@H]6O)[C@H](O)[C@@H](O)[C@@H]4O)O[C@H](CO)[C@H]3O)O[C@@H]2CO)[C@H](O)[C@H](O)[C@H]1O | 320 | 1700 | 1300
CC1(C)CC[C@]2(C(=O)O[C@@H]3O[C@H](CO)[C@@H](O)[C@H](O)[C@H]3O)CC[C@]3(C)C(=CC[C@@H]4[C@@]5(C)CC[C@H](O[C@H]6OC[C@H](O)[C@H](O[C@@H]7O[C@H](CO)[C@@H](O)[C@H](O)[C@H]7O)[C@H]6O)C(C)(C)[C@@H]5CC[C@]43C)[C@@H]2C1 | 3900 | 4600 | –
C[C@@H]1O[C@@H](O[C@H]2[C@H](O)[C@@H](O)[C@H](O[C@@H]3[C@@H](O)[C@H](OC[C@H]4O[C@@H](OC(=O)[C@]56CCC(C)(C)C[C@H]5C5=CC[C@@H]7[C@@]8(C)CC[C@H](O[C@H]9OC[C@H](O)[C@H](O[C@@H]%10O[C@H](CO)[C@@H](O[C@@H]%11O[C@H](CO)[C@@H](O)[C@H](O)[C@H]%11O)[C@H](O)[C@H]%10O)[C@H]9O)C(C)(C)[C@@H]8CC[C@@]7(C)[C@]5(C)CC6)[C@H](O)[C@@H](O)[C@@H]4O)O[C@H](CO)[C@H]3O)O[C@@H]2CO)[C@H](O)[C@H](O)[C@H]1O | 9000 | – | –
